Data set [1] addresses T1, Alcohol dehydrogenase (Equus caballus) (UniProt P00327+P00328). Briefly: The compound was tested for the ability to inactivate horse liver alcohol dehydrogenase in the presence of 1 mM NAD+k.
In data set [2] the target is T2, Alcohol dehydrogenase (Homo sapiens) (UniProt P07327+P08319+P00325+P00326+P40394+P11766+P28332). Briefly: The compound was tested for the ability to inactivate human liver alcohol dehydrogenase in the absence of NAD+K. Summed up: (§1)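 Human liver ADH, purified on carboxymethyl- and DEAE-cellulose plus (NH₄)₂SO₄ (60%) with 5% ethanol throughout, ethanol dialysed out. Inactivation at 25 °C in 0.1 M Na₂P₂O₇, pH 8, enzyme about 0.2 mg/mL, 0.2 mM reagent; NAD⁺ added 1 min before reagent where used. Apparent second-order constant calculated assuming first order in reagent.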

Data set [3] addresses T2, Alcohol dehydrogenase (Homo sapiens). Description: The compound was tested for the ability to inactivate human liver alcohol dehydrogenase in the presence of 1 mM NAD+k. Summed up:
as §1

The nature of data set [4]: The compound was tested for the ability to inactivate mouse liver alcohol dehydrogenase in the absence of NAD+K. The method in brief:
(§2)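 Mouse liver ADH, fourfold purified ((NH₄)₂SO₄ 45–65% cut, DEAE-cellulose), incubated at about 0.2 mg/mL with 0.2 mM reagent in 0.1 M Na₂P₂O₇ pH 8, 25 °C; coenzyme, when present, added 1 min before inactivator. Apparent second-order rate constant derived assuming reaction first order in reagent.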

The nature of data set [5]: The compound was tested for the ability to inactivate mouse liver alcohol dehydrogenase in the presence of 1 mM NAD+K. The method in brief:
as §2

Data set [6] in a line: The compound was tested for the ability to inactivate rat liver alcohol dehydrogenase in the absence of NAD+K. The method in brief: (§3)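 Rat liver enzyme purified 15-fold ((NH₄)₂SO₄ 35–75%, DEAE-cellulose). Inactivation with 0.2 mM reagent, 0.1 M pyrophosphate buffer pH 8, 25 °C, enzyme near 0.2 mg/mL; NAD⁺ preincubated 1 min with enzyme before reagent addition. Apparent second-order constants computed on assumption of first-order dependence on reagent.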

Data set [7] in a line: The compound was tested for the ability to inactivate rat liver alcohol dehydrogenase in the presence of 1 mM NAD+K. Summed up: as §3
In data set [8] the target is T1, Alcohol dehydrogenase (Equus caballus). Description: The compound was tested for the ability to inactivate horse liver alcohol dehydrogenase in the absence of NAD+k.
For data set [9] the target is unchanged. Description: (§4) The compound was tested for the ability to inactivate horse liver alcohol dehydrogenase in the presence of 0.2 mM NAD+K.
Data set [10] deals with T2, Alcohol dehydrogenase (Homo sapiens). Briefly: The compound was tested for the ability to inactivate human liver alcohol dehydrogenase in the absence of NAD+(K. The method in brief:
as §1

Data set [11] shares this target. Description: The compound was tested for the ability to inactivate human liver alcohol dehydrogenase in the presence of 1 mM NAD+(K. Summed up: as §1
A short description of data set [12]: The compound was tested for the ability to inactivate rat liver alcohol dehydrogenase in the presence of NAD+K. The method in brief: as §3
The nature of data set [13]: (§5) Percent inhibition of Alcohol dehydrogenase activity in rat liver at dose 0.13 mmol/kg. The class given is tissue-based. The method in brief:
(§6)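 Fed male Sprague-Dawley rats (160–200 g) received a single ip saline-suspended reagent dose, then ethanol 2 g/kg ip (40% w/v in saline) 22–24 h afterwards. Liver excised when blood ethanol neared zero, homogenized on ice, centrifuged. Activity = initial rate with ethanol and NAD⁺ minus rate in control assay containing 10 mM pyrazole, expressed per mg protein. Two rats per experiment.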

Data set [14] addresses T1, Alcohol dehydrogenase (Equus caballus). Description: The compound was tested for the ability to inactivate horse liver alcohol dehydrogenase in the presence of 0.2 mM NAD+(K.
Data set [15] deals with Rattus norvegicus. Description: Percent inhibition of rate of ethanol metabolism in rats at dose 0.13 mmol/kg. The class given is functional. Summed up: (§7)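 Rats (male Sprague-Dawley, fed) pretreated ip with reagent suspended in saline 22–24 h before ethanol 2 g/kg ip. Serial 5 µL tail-vein samples, Ba(OH)₂/ZnSO₄ deproteinization with 1-propanol internal standard, GC-FID. Metabolic rate = blood-ethanol decline slope × ratio of dose to extrapolated zero-time blood level. Two rats per experiment.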

The subject of data set [16] is Alcohol dehydrogenase (Equus caballus). Briefly: The compound was tested for the ability to inactivate horse liver alcohol dehydrogenase in the presence of 0.2 mM NAD+K.
Data set [17] concerns Alcohol dehydrogenase (Homo sapiens). Description: The compound was tested for the ability to inactivate human liver alcohol dehydrogenase in the presence of 0.2 mM NADH(K.
Data set [18] concerns the target T1, Alcohol dehydrogenase (Equus caballus). Description: The compound was tested for the ability to inactivate horse liver alcohol dehydrogenase in the presence of 1 mM NAD+; second order rate constant M-1 min-1.
Data set [19] has as its system Mus musculus. Description: In vivo inhibition of rate of ethanol metabolism in mice at dose 0.48 mmol/kg. The class given is functional. The method in brief:
(§8)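 Mice (male Swiss-Webster, fed) dosed ip with reagent in saline 22–24 h before ethanol 3 g/kg ip. Tail-vein blood (5 µL) deproteinized with Ba(OH)₂/ZnSO₄, 1-propanol internal standard, analyzed by GC with flame-ionization detection. Elimination slope fitted excluding absorption (1–2 h), multiplied by r (dose / theoretical zero-time blood level) to give metabolic rate. Four or five mice per group.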

Data set [20] is described as follows: Toxic effect in mice was determined in vivo. As to conditions: mouse. The format is toxicity, organism-based. The method in brief: (§9)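 Male Swiss-Webster mice (20–25 g); single i.p. dose of compound suspended in sterile 0.9% saline. Acute lethality scored over 24 h; LD₅₀ with limits at p ≤ 0.05 from three doses on 15 mice.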
For data set [21], the system named is Mus musculus. Description: In vivo inhibition of ADH activity in mice liver at a dose of 0.48 mmol/kg. The class given is functional. Summed up: (§10)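 Male Swiss-Webster mice (20–25 g), fed, given one ip dose of reagent suspended in sterile 0.9% saline, then ethanol 3 g/kg ip (40% w/v in saline) 22–24 h later. Liver removed once blood ethanol approached zero, chilled, homogenized, clarified by centrifugation. ADH activity taken as initial-velocity difference, ethanol/NAD⁺ assay minus same assay with 10 mM pyrazole, per mg protein. Four or five mice per group.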

For data set [22], the system named is Mus musculus. Briefly: In vivo inhibition of recovery of rotarod performance in mice at a dose of 0.48 mM/kg. The class given is functional. The method in brief:
(§11)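 Mice trained to hang on a 2-cm rod rotating at 7 rpm, two 15-min periods. Reagent given ip 22 h before ethanol 3 g/kg; five mice per dose, five vehicle controls. Impairment = 100(15 − minutes on rod)/15, probit-transformed; t1/2 for regaining 50% performance by regression. Inhibition = [t1/2(treated) − t1/2(control)]/t1/2(treated).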

The nature of data set [23]: Toxic effect in rats was determined in vivo. The class given is toxicity, organism-based. As to conditions: rat. Summed up: (§12)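 Male Sprague-Dawley rats (160–200 g), two per dose; single i.p. dose of compound suspended in sterile 0.9% saline. Acute lethality scored over 24 h after dosing.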
The test system of data set [24] is Rattus norvegicus. Description: In vivo inhibition of rate of ethanol metabolism in rats at dose 0.48 mmol/kg. The class given is functional. The method in brief: as §7
For data set [25], the system named is Rattus norvegicus. Description: In vivo inhibition of ADH activity in rat liver at a dose of 0.48 mM/kg. The format is functional. The method in brief: as §6
The target of data set [26] is T1, Alcohol dehydrogenase (Equus caballus). Description: The compound was tested for the ability to inactivate horse liver alcohol dehydrogenase in the presence of 1 mM NAD+(K.
The nature of data set [27]: as §4.
Data set [28] in a line: Percent inhibition of Alcohol dehydrogenase activity in mice liver at dose 0.13 mmol/kg. The format is tissue-based. Summed up:
as §10

Data set [29] can be described thus: as §5. The class given is tissue-based. The method in brief:
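Male Sprague-Dawley rats (160–200 g), two per experiment; compound suspended in sterile 0.9% saline, single i.p. dose 22–24 h before i.p. ethanol 2 g/kg (40% w/v in saline). Tail-vein blood ethanol by GC (1-propanol internal standard); elimination rate = β slope × dose/extrapolated zero-time level. Liver ADH afterwards: homogenate activity with ethanol/NAD⁺ minus 10 mM pyrazole control, per mg protein.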
The source holds these as a separate data set.

For data set [30], the target named is T1, Alcohol dehydrogenase (Equus caballus). Briefly: The compound was tested for the ability to inactivate horse liver alcohol dehydrogenase in the absence of NAD+(K.
The subject of data set [31] is Mus musculus. Briefly: Percent inhibition of rate of ethanol metabolism in mice at dose 0.13 mmol/kg. The class given is functional. The method in brief:
as §8

Data set [32] deals with Mus musculus. Description: Percent inhibition of recovery of rotarod performance in mice at dose 0.13 mmol/kg. The class given is functional. Summed up: as §11
Data set [33] can be described thus: Toxic effect in mice. The format is toxicity, organism-based. The following applies: mouse, in vivo. Summed up: as §9
The nature of data set [34]: Toxic effect in rats. The following applies: rat, in vivo. The class given is toxicity, organism-based. The method in brief: as §12
Data set [35] has as its target T2, Alcohol dehydrogenase (Homo sapiens). Briefly: The compound was tested for the ability to inactivate human liver alcohol dehydrogenase in the presence of 1 mM NAD+K. The method in brief:
as §1

On to `O=C(CBr)Nc1ccc(-c2ccc(C(=O)O)cc2)cc1`, for which the Rate constant came out at 0.4 M⁻¹ s⁻¹ in data set [1]; 0.833 M⁻¹ s⁻¹ in data set [2]; 58.3 M⁻¹ s⁻¹ in [3]; 0.717 M⁻¹ s⁻¹ in data set [4]; 0.105 M⁻¹ s⁻¹ in data set [5]; 0.483 M⁻¹ s⁻¹ in data set [6]. The Rate constant in [7] turned out to be 0.417 M⁻¹ s⁻¹; in [8], 2.33 M⁻¹ s⁻¹.
With `O=C(O)CCCc1ccc(NC(=O)CBr)cc1`, the Rate constant was 2 M⁻¹ s⁻¹ in data set [1]; 0.25 M⁻¹ s⁻¹ in data set [9]; 0.183 M⁻¹ s⁻¹ in data set [10]; 2.33 M⁻¹ s⁻¹ in data set [11]; 0.633 M⁻¹ s⁻¹ in data set [4]; 0.233 M⁻¹ s⁻¹ in data set [5]. Further, the Rate constant in data set [7] was determined as 0.533 M⁻¹ s⁻¹; in data set [12], 0.533 M⁻¹ s⁻¹; in data set [8] it was 1.67 M⁻¹ s⁻¹; in data set [14], 0.25 M⁻¹ s⁻¹; in data set [16] it was 0.25 M⁻¹ s⁻¹; in data set [17], 0.085 M⁻¹ s⁻¹. The molecule also had an inhibition in data set [13] of 27%. This molecule yielded an inhibition in vivo at 130 µmol/kg with Rattus norvegicus [15] of 24%.
For the molecule `O=C(O)CBr`, the Rate constant in data set [1] was 0.0015 M⁻¹ s⁻¹; in data set [2] it was 0.0133 M⁻¹ s⁻¹; in data set [4], 0.163 M⁻¹ s⁻¹; in data set [6], 0.217 M⁻¹ s⁻¹; in data set [7], 0.0133 M⁻¹ s⁻¹; in data set [8], 0.138 M⁻¹ s⁻¹.
On to `O=C(CBr)Nc1ccc(Oc2ccc(C(=O)O)cc2)cc1`, for which the Rate constant was 0.283 M⁻¹ s⁻¹ in data set [1]; 0.433 M⁻¹ s⁻¹ in [2]; 4.83 M⁻¹ s⁻¹ in data set [3]; 2.88 M⁻¹ s⁻¹ in data set [4]; 0.183 M⁻¹ s⁻¹ in [5]; 1.15 M⁻¹ s⁻¹ in [6]. Further, the Rate constant in data set [7] was 0.383 M⁻¹ s⁻¹; in data set [8], 5.33 M⁻¹ s⁻¹.
In the case of `CC(=O)Nc1ccc(CCCC(N)=O)cc1`, the Activity in data set [18] was 1500. The results for the inhibition in vivo at 480 µmol/kg in the data set with Mus musculus [19], with Mus musculus [21] and in the data set with Rattus norvegicus [24] were 60%, 43% and 0%, respectively. Besides, the LD50 in [20] and in data set [23] was over 480 µmol/kg in each case. Also, the figures for the Inhibition in the data set on Mus musculus [22] and in the data set with Rattus norvegicus [25] were 60% and 8%, respectively.
For the molecule `NC(=O)CCCc1ccc(NC(=O)CBr)cc1`, the Rate constant in data set [26] worked out at 3.17 M⁻¹ s⁻¹; in data set [27], 2.67 M⁻¹ s⁻¹; in data set [9], 2.67 M⁻¹ s⁻¹; in [2], 0.09 M⁻¹ s⁻¹; in data set [4], 0.6 M⁻¹ s⁻¹; in data set [5], 1 M⁻¹ s⁻¹. The Rate constant in data set [6] amounted to 0.583 M⁻¹ s⁻¹; in data set [7], 1.17 M⁻¹ s⁻¹; in data set [30], 0.667 M⁻¹ s⁻¹; in data set [35] it was 5.33 M⁻¹ s⁻¹. Moreover, the inhibition in [28] and in data set [29] was 21% in each case. The inhibition in vivo at 130 µmol/kg came out at 20% with Mus musculus [31], 58% in the data set on Mus musculus [32] and 26% with Rattus norvegicus [15]. In addition, the results for the 50% lethal dose (LD50) in data set [33] and in data set [34] were 210 µmol/kg and 130 µmol/kg, respectively.

Values taken from ChEMBL document CHEMBL1121913, “Inactivation of liver alcohol dehydrogenases and inhibition of ethanol metabolism by ambivalent active-site-directed reagents” (J Med Chem, 1981).
